pIC50: −log10 of the molar value.
How the values were obtained:
PC-3M = test: Anticancer activity in human PC-3M cells expressing PTB/GFP fusion protein assessed as perinucleolar compartment disassembly and measured after 24 hrs by Hoechst 33342 staining based microscopic method; type: functional, cell-based; settings: for IC50: read-out: pIC50 (converted); for pIC50: read-out: IC50
Method in brief: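 Imaged by high-content microscopy. Nuclei with PNC spots ≥3 and >0 scored positive. PNC prevalence % = PNC-positive nuclei/total nuclei ×100, normalized to DMSO (0% activity) and 0% PNC (−100%). IC50 from concentration-response.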

[1] = Microsomal stability in CD1 mouse liver microsomes assessed as half life measured upto 60 mins in presence of NADPH by LC-MS analysis; settings: for t1/2: mouse, microsomes, 1 h; for half-life at 1 h: CD1, mouse, liver microsomes
[2] = Permeability of the compound at pH 7.4 incubated for 30 mins by UV plate reader based PAMPA assay; settings: for permeability: pampa, pH 7.4, 0.5 h; for Papp at 0.5 h: PAMPA, pH 7.4

| SMILES | IC50 (PC-3M) | t1/2 [1] | permeability [2] | pIC50 (PC-3M) | half-life at 1 h [1] | Papp at 0.5 h [2] |
| --- | --- | --- | --- | --- | --- | --- |
| CN(C)CCn1cnc2c(c(-c3ccccc3)c(-c3ccccc3)n2Cc2ccccc2)c1=N | 2.95 µM | 14.3 min | 1358 10^-6 cm/s |  |  |  |
| N=c1c2c(-c3ccccc3)c(-c3ccccc3)n(Cc3ccccc3)c2ncn1CC1COC1 |  |  |  | < 4.70 | 113 min | 7.2 ×10⁻⁶ cm/s |
| N=c1c2c(-c3ccccc3)cn(Cc3ccccc3)c2ncn1Cc1ccco1 |  | 3 min | 1737 10^-6 cm/s | < 4.70 |  |  |
| N=c1c2c(-c3ccccc3)c(-c3ccccc3)n(Cc3ccccc3)c2ncn1CC1CCOC1 (stereo not drawn) | 10.7 µM | 5.3 min | > 1000 10^-6 cm/s |  |  |  |
| COc1ccc(-c2c(-c3ccc(OC)cc3)n(Cc3ccccc3)c3ncn([C@@H]4CCCC[C@H]4O)c(=N)c23)cc1 (mixture of isomers) |  | 29.2 min | > 1000 10^-6 cm/s | < 4.70 |  |  |
| COc1ccc(Cn2c(-c3ccccc3)c(-c3ccccc3)c3c(=N)n(C4CCOCC4)cnc32)cc1 | 0.174 µM |  |  |  |  |  |
| COc1ccc(Cn2c(-c3ccccc3)c(-c3ccccc3)c3c(=N)n(CC4CCOCC4)cnc32)cc1 | 9.33 µM | 13 min | 1266.09 10^-6 cm/s |  |  |  |
| N=c1c2c(-c3ccccc3)c(-c3ccccc3)n(Cc3ccc(OC(F)(F)F)cc3)c2ncn1CCCO | 4.37 µM |  | > 1000 10^-6 cm/s |  |  |  |
| O[C@H]1CC[C@H](Nc2ncnc3c2c(-c2ccccc2)c(-c2ccccc2)n3Cc2ccccc2)CC1 |  |  |  | < 4.70 |  |  |
| COCCn1cnc2c(c(-c3ccccc3)c(-c3ccccc3)n2Cc2ccccc2)c1=N | 9.33 µM | 9.5 min | > 1000 10^-6 cm/s |  |  |  |
| N=c1c2c(-c3ccccc3)c(-c3ccccc3)n(Cc3ccccc3)c2ncn1CCCN1CCN(c2ccccc2)CC1 | 23.4 µM | 14 min | > 1000 10^-6 cm/s |  |  |  |
| CCOC(CCCn1cnc2c(c(-c3ccccc3)c(-c3ccccc3)n2Cc2ccccc2)c1=N)OCC | 23.4 µM | 4.3 min | > 1000 10^-6 cm/s |  |  |  |
| N=c1c2c(-c3ccccc3)c(-c3ccccc3)n(Cc3ccc(S(N)(=O)=O)cc3)c2ncn1C1CCOCC1 | 1.17 µM | 70 min |  |  |  | > 1000 ×10⁻⁶ cm/s |
| N=c1c2c(-c3ccccc3)cn(Cc3ccccc3)c2ncn1CCO |  | 9.2 min | 1270.9 10^-6 cm/s | < 4.70 |  |  |
| N=c1c2c(-c3ccccc3)c(-c3ccccc3)n(Cc3ccccc3)c2ncn1C1CCN(Cc2ccccc2)CC1 | 5.01 µM | 32.2 min |  |  |  |  |
| N=c1c2c(-c3ccccc3)c(-c3ccccc3)n(CCc3ccccc3)c2ncn1CC1CCOCC1 |  | 7.3 min | 1229.2 10^-6 cm/s | 5.00 |  |  |
| N=c1c2c(-c3ccccc3)c(-c3ccccc3)n(Cc3ccc(S(N)(=O)=O)cc3)c2ncn1CC1CCOCC1 | 25.1 µM | 8.3 min | < 1 10^-6 cm/s |  |  |  |
| N=c1c2c(-c3ccccc3)c(-c3ccccc3)n(Cc3ccccc3)c2ncn1C[C@@H]1CCCC[C@H]1O (relative stereo) | 2 µM | 2.4 min | > 1000 10^-6 cm/s |  |  |  |
| COc1ccc(Cn2c(-c3ccccc3)c(-c3ccccc3)c3c(=N)n(CCCO)cnc32)cc1 | 2.14 µM | 19.9 min | > 1000 10^-6 cm/s |  |  |  |

| SMILES | IC50 (PC-3M) | t1/2 [1] | permeability [2] | pIC50 (PC-3M) | half-life at 1 h [1] | Papp at 0.5 h [2] |
| --- | --- | --- | --- | --- | --- | --- |
| N=c1c2c(-c3ccccc3)c(-c3ccccc3)n(CC3CCCCC3)c2ncn1C1CCOCC1 | 2 µM |  |  |  |  |  |
| COc1ccc(CCn2cnc3c(c(-c4ccccc4)c(-c4ccccc4)n3Cc3ccccc3)c2=N)cc1OC | 25.1 µM | 12.1 min | 1196.9 10^-6 cm/s | 4.60 |  |  |
| N=c1c2c(-c3ccccc3)c(-c3ccccc3)n(Cc3ccccc3)c2ncn1[C@H]1CC[C@@H](O)CC1 | 0.832 µM | 52.3 min | > 1000 10^-6 cm/s |  |  |  |
| N=c1c2c(-c3ccccc3)c(-c3ccccc3)n(Cc3ccc(OC(F)(F)F)cc3)c2ncn1[C@H]1CC[C@H](O)CC1 | 0.631 µM |  | 1246.89 10^-6 cm/s |  | 120 min |  |
| N=c1c2c(-c3ccccc3)c(-c3ccccc3)n(Cc3ccc(S(N)(=O)=O)cc3)c2ncn1CCCO |  | 26.7 min | < 1 10^-6 cm/s |  |  |  |
| CN(C)CCCn1cnc2c(c(-c3ccccc3)c(-c3ccccc3)n2CCc2ccccc2)c1=N |  | 77.9 min | 294.4 10^-6 cm/s | 4.90 |  |  |
| COc1ccc(-c2c(-c3ccc(OC)cc3)n(Cc3ccccc3)c3ncn(C4CCOCC4)c(=N)c23)cc1 |  | 58.7 min | > 1000 10^-6 cm/s | < 4.70 |  |  |
| N=c1c2c(-c3ccccc3)c(-c3ccccc3)n(CCc3ccccc3)c2ncn1CC1CCCO1 (stereo not drawn) | 7.94 µM | 8.4 min | > 1000 10^-6 cm/s |  |  |  |
| N=c1c2c(-c3ccc4c(c3)OCO4)c(-c3ccc4c(c3)OCO4)n(Cc3ccccc3)c2ncn1C1CCOCC1 |  |  |  | < 4.70 |  |  |
| N=c1c2c(-c3ccccc3)c(-c3ccccc3)n(CCc3ccccc3)c2ncn1C1CCOCC1 | 10 µM | 14.5 min | > 1000 10^-6 cm/s | 6.02 |  |  |
| N=c1c2c(-c3ccccc3)c(-c3ccccc3)n(Cc3ccccc3)c2ncn1[C@@H]1CCCC[C@H]1O (relative stereo) | 0.501 µM | 28.8 min | > 1000 10^-6 cm/s |  |  |  |
| OCCCNc1ncnc2c1c(-c1ccccc1)c(-c1ccccc1)n2Cc1ccccc1 |  |  |  | < 4.70 |  |  |
| Cc1c(C)n(Cc2ccccc2)c2ncn(CCCO)c(=N)c12 |  |  | 609.3 10^-6 cm/s | < 4.70 | 120 min |  |
| CCO/C=N/c1c(C#N)c(-c2ccccc2)c(-c2ccccc2)n1Cc1ccccc1 |  |  |  | < 4.70 |  |  |
| N=c1c2c(-c3ccccc3)c(-c3ccccc3)n(Cc3ccccc3)c2ncn1CC1CCOCC1 | 10.7 µM | 7.1 min | > 1000 10^-6 cm/s |  |  |  |
| COc1ccc(CCn2cnc3c(c(-c4ccccc4)cn3Cc3ccccc3)c2=N)cc1OC |  | 2.9 min | > 1000 10^-6 cm/s | < 4.70 |  |  |
| COc1ccc(-c2c(-c3ccc(OC)cc3)n(Cc3ccccc3)c3ncn([C@H]4CC[C@H](OC)CC4)c(=N)c23)cc1 |  |  | > 1000 10^-6 cm/s | < 4.70 |  |  |
| C[C@H]([C@@H](O)c1ccccc1)n1cnc2c(c(-c3ccccc3)c(-c3ccccc3)n2Cc2ccccc2)c1=N |  | 6.4 min | 606 10^-6 cm/s | < 4.70 |  |  |
| COc1ccc(-c2c(-c3ccc(OC)cc3)n(Cc3ccccc3)c3ncn(CCCO)c(=N)c23)cc1 |  |  |  | < 4.70 |  | > 1000 ×10⁻⁶ cm/s |

| SMILES | IC50 (PC-3M) | t1/2 [1] | permeability [2] | pIC50 (PC-3M) | half-life at 1 h [1] | Papp at 0.5 h [2] |
| --- | --- | --- | --- | --- | --- | --- |
| N=c1c2c(-c3ccccc3)c(-c3ccccc3)n(Cc3ccccc3)c2ncn1[C@H](CO)Cc1ccccc1 |  | 5.5 min | < 1 10^-6 cm/s | < 4.70 |  |  |
| N=c1c2c3c(n(CCc4ccccc4)c2ncn1C1CCOCC1)CCCC3 |  |  |  | < 4.70 |  |  |
| CO[C@H]1CC[C@H](n2cnc3c(c(-c4ccccc4)c(-c4ccccc4)n3Cc3ccc(OC(F)(F)F)cc3)c2=N)CC1 | 1.1 µM |  |  |  |  |  |
| COc1ccc(Cn2c(-c3ccccc3)c(-c3ccccc3)c3c(=N)n(CC4CCCO4)cnc32)cc1 (stereo not drawn) | 8.51 µM | 9.4 min | > 1000 10^-6 cm/s |  |  |  |
| N=c1c2c3c(n(CCc4ccccc4)c2ncn1CCCO)CCCC3 |  |  |  | < 4.70 | 4.5 min | 883 ×10⁻⁶ cm/s |
| N=c1c2c(-c3ccccc3)c(-c3ccccc3)n(CCc3ccccc3)c2ncn1C[C@@H]1CCCC[C@H]1O (relative stereo) | 0.955 µM | 4.3 min |  | 5.57 |  |  |
| N=c1c2c(-c3ccccc3)c(-c3ccccc3)n(CCc3ccccc3)c2ncn1CC1CCOC1 (stereo not drawn) | 10.7 µM | 6.9 min | > 1000 10^-6 cm/s |  |  |  |
| COc1ccc(-c2c(-c3ccc(OC)cc3)n(Cc3ccccc3)c3ncn(CCO)c(=N)c23)cc1 |  | 73.2 min | > 1000 10^-6 cm/s | < 4.70 |  |  |
| N=c1c2c(-c3ccccc3)c(-c3ccccc3)n(Cc3ccccc3)c2ncn1CCN |  |  | 164.7 10^-6 cm/s | < 4.70 |  |  |
| COc1ccc(Cn2c(-c3ccccc3)c(-c3ccccc3)c3c(=N)n([C@H]4CC[C@H](O)CC4)cnc32)cc1 | 0.158 µM |  | > 1000 10^-6 cm/s |  | 120 min |  |
| N=c1c2c(-c3ccccc3)c(-c3ccccc3)n(Cc3ccccc3)c2ncn1CC1CCCO1 (stereo not drawn) | 9.33 µM | 6.5 min | > 1000 10^-6 cm/s |  |  |  |
| N=c1c2c(-c3ccccc3)c(-c3ccccc3)n(Cc3ccccc3)c2ncn1C[C@@H]1CCCC[C@H]1CO (relative stereo) | 0.933 µM | 17.4 min | > 1000 10^-6 cm/s |  |  |  |
| COc1ccc(Cn2c(-c3ccccc3)c(-c3ccccc3)c3c(=N)n(CCO)cnc32)cc1 | 2.82 µM |  |  | 5.55 | 31.1 min | > 1000 ×10⁻⁶ cm/s |
| Cc1c(C)n(Cc2ccccc2)c2ncn(C3CCOCC3)c(=N)c12 |  | 26.9 min | 1683.3 10^-6 cm/s | < 4.70 |  |  |
| N=c1c2c(-c3ccccc3)c(-c3ccccc3)n(CC3CCCCC3)c2ncn1[C@H]1CC[C@H](O)CC1 | 2.75 µM |  |  |  |  |  |
| N=c1c2c(-c3ccccc3)c(-c3ccccc3)n(CC3CCCCC3)c2ncn1CCCO | 26.9 µM |  | > 1000 10^-6 cm/s |  |  |  |
| COc1ccc(-c2c(-c3ccc(OC)cc3)n(Cc3ccccc3)c3ncn([C@H]4CC[C@H](O)CC4)c(=N)c23)cc1 |  |  | 196 10^-6 cm/s | < 4.70 |  |  |
| CO[C@H]1CC[C@H](n2cnc3c(c(-c4ccccc4)c(-c4ccccc4)n3Cc3ccccc3)c2=N)CC1 | 0.251 µM |  |  |  |  |  |

— ChEMBL document CHEMBL5154945, “Discovery and Optimization of Pyrrolopyrimidine Derivatives as Selective Disruptors of the Perinucleolar Compartment, a Marker of Tumor Progression toward Metastasis” (J Med Chem, 2022)
